Measured values from ChEMBL document CHEMBL5661979, “Pharmacological inhibition of BMK1 suppresses tumor growth through promyelocytic leukemia protein” (Cancer Cell, 2010).
pIC50: −log10 of the molar value.

Key:
[1] = target: STE20-related kinase adapter protein beta (Homo sapiens, UniProt Q9C0K7); experiment: Inhibition of ALS2CR2 in human HeLa cells lysate pre incubated for 15 mins followed by ADP acyl phosphate probe addition and measured after 10 mins by LC-MS/MS analysis; assay type: subcellular
Chain of STE20-related kinase adapter protein beta (Q9C0K7 whole entry, the tested form may be a part): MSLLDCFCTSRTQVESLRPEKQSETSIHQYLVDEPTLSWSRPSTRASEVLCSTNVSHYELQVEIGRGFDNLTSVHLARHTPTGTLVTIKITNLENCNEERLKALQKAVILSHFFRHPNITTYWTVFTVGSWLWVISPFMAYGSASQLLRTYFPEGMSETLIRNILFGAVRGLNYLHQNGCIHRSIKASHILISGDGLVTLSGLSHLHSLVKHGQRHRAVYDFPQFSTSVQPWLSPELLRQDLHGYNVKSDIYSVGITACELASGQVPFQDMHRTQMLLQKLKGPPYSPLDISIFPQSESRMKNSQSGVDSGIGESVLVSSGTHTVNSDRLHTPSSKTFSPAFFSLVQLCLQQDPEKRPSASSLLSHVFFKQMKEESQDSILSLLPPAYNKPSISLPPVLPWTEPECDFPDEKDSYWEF
Outline: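 HeLa cell lysates (5 mg/mL total protein) were preincubated with inhibitor at 0, 0.8, 2, 10 or 50 μM for 15 min. ATP or ADP acylphosphate probe was then added (5 μM final) for 10 min, and reactions were stopped with urea. Up to four fragment ions per kinase probe-peptide were quantified by targeted MS. % inhibition was taken relative to untreated lysate. Run in duplicate.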

[2] = target: Calcium/calmodulin-dependent protein kinase type 1D (Homo sapiens, UniProt Q8IU85); experiment: Inhibition of CAMK1d in human HeLa cells lysate at 10 uM pre incubated for 15 mins followed by ATP acyl phosphate probe addition and measured after 10 mins by LC-MS/MS analysis relative to control; assay type: subcellular; settings: time 25.0 min
Outline: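 KiNativ-type profiling in HeLa lysate (5 mg/mL total protein). Lysate preincubated 15 min with inhibitor at 50, 10, 2, 0.8 or 0 μM, then ATP or ADP acylphosphate probe added (5 μM final) for 10 min. Reaction stopped with urea and analysed by targeted MS, using up to four fragment ions per kinase peptide-probe conjugate. % inhibition calculated against untreated lysate. Duplicate reactions.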

[3] = target: Cyclin-dependent kinase 2 (Homo sapiens, UniProt P24941); experiment: Inhibition of CDK2 in human HeLa cells lysate at 50 uM pre incubated for 15 mins followed by ATP acyl phosphate probe addition and measured after 10 mins by LC-MS/MS analysis relative to control; assay type: subcellular; settings: time 25.0 min
Outline: (§1)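 KiNativ profiling in HeLa lysate (5 mg/mL total protein). Lysate incubated 15 min with inhibitor at 50, 10, 2, 0.8 or 0 μM. ATP or ADP acylphosphate probe then added (5 μM final) and reacted 10 min. Reaction stopped with urea and analysed by targeted MS, using up to four fragment ions per kinase peptide-probe conjugate. % inhibition taken against untreated lysate. Run in duplicate.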

[4] = target: p38 delta/gamma (Homo sapiens) (UniProt O15264+P53778); experiment: Inhibition of p38d/p38g in human HeLa cells lysate at 50 uM pre incubated for 15 mins followed by ATP acyl phosphate probe addition and measured after 10 mins by LC-MS/MS analysis relative to control; assay type: subcellular; settings: time 25.0 min
[5] = target: Serine/threonine-protein kinase Nek7 (Homo sapiens, UniProt Q8TDX7); experiment: Inhibition of NEK7 in human HeLa cells lysate at 2 uM pre incubated for 15 mins followed by ADP acyl phosphate probe addition and measured after 10 mins by LC-MS/MS analysis relative to control; assay type: subcellular; settings: time 25.0 min
[6] = Inhibition of NEK6/7 in human HeLa cells lysate pre incubated for 15 mins followed by ADP acyl phosphate probe addition and measured after 10 mins by LC-MS/MS analysis; assay type: subcellular
[7] = target: Proto-oncogene tyrosine-protein kinase ROS (Homo sapiens) (UniProt P08922); experiment: Inhibition of ROS1 (unknown origin) assessed as remaining activity at 10 uM by ATP-competition binding assay relative to control
[8] = Inhibition of MST4/YSK1 in human HeLa cells lysate at 50 uM pre incubated for 15 mins followed by ADP acyl phosphate probe addition and measured after 10 mins by LC-MS/MS analysis relative to control; settings: 25 min, condition cancer
[9] = target: Serine/threonine-protein kinase Nek9 (Homo sapiens, UniProt Q8TD19); experiment: Inhibition of NEK9 in human HeLa cells lysate pre incubated for 15 mins followed by ADP acyl phosphate probe addition and measured after 10 mins by LC-MS/MS analysis; assay type: subcellular
Chain of Serine/threonine-protein kinase Nek9 (Q8TD19 whole entry): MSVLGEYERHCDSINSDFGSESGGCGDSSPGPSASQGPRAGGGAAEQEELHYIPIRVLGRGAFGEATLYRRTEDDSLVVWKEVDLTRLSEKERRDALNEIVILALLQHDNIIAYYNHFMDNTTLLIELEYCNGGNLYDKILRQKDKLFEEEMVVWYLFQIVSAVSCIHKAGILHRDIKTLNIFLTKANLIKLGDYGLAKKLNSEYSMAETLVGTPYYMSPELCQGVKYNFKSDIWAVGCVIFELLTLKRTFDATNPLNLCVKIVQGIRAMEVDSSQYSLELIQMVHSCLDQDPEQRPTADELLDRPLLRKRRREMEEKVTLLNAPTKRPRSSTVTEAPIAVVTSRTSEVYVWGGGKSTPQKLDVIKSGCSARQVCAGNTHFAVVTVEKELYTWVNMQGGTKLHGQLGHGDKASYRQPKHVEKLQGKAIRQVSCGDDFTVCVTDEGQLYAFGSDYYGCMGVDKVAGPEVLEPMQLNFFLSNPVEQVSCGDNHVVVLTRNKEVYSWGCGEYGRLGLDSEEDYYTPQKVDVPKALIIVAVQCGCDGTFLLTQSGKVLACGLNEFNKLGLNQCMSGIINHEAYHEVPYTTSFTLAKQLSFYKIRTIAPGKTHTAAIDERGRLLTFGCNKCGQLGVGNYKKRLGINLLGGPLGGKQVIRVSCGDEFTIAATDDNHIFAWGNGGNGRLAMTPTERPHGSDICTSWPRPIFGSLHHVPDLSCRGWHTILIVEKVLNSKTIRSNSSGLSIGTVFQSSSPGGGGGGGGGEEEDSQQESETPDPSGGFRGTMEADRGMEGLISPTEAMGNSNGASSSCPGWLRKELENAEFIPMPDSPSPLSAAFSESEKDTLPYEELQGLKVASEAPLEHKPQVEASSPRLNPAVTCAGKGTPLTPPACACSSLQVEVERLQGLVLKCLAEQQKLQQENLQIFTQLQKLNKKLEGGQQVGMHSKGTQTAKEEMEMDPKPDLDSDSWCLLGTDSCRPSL

SRSF protein kinase 1 = SRSF protein kinase 1 (Homo sapiens, UniProt Q96SB4); experiment: Inhibition of SRPK1 in human HeLa cells lysate pre incubated for 15 mins followed by ATP acyl phosphate probe addition and measured after 10 mins by LC-MS/MS analysis; assay type: subcellular
[10] = target: T1, Serine/threonine-protein kinase Sgk3 (Homo sapiens, UniProt Q96BR1); experiment: Inhibition of SGK3 K1 site in human HeLa cells lysate pre incubated for 15 mins followed by ATP acyl phosphate probe addition and measured after 10 mins by LC-MS/MS analysis; assay type: subcellular
T1 sequence (Q96BR1 whole entry): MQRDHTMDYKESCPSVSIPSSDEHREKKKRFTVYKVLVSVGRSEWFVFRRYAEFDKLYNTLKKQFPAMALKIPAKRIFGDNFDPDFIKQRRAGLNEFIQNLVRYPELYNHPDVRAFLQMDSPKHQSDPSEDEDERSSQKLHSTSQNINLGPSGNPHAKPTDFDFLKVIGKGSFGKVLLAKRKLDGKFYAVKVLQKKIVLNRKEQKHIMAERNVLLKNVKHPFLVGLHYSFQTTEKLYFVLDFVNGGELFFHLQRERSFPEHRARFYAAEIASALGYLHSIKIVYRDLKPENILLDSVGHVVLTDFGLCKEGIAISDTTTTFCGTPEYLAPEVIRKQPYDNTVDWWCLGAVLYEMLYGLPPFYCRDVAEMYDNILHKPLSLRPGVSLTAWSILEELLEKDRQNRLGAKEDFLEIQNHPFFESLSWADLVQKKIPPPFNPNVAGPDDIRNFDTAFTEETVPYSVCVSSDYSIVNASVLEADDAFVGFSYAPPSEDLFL

[11] = target: Cyclin-dependent kinase 13 (Homo sapiens, UniProt Q14004); experiment: Inhibition of CHED in human HeLa cells lysate at 2 uM pre incubated for 15 mins followed by ADP acyl phosphate probe addition and measured after 10 mins by LC-MS/MS analysis relative to control; assay type: subcellular; settings: time 25.0 min; outline: as §1
Chain of Cyclin-dependent kinase 13 (Q14004 whole entry, looked up): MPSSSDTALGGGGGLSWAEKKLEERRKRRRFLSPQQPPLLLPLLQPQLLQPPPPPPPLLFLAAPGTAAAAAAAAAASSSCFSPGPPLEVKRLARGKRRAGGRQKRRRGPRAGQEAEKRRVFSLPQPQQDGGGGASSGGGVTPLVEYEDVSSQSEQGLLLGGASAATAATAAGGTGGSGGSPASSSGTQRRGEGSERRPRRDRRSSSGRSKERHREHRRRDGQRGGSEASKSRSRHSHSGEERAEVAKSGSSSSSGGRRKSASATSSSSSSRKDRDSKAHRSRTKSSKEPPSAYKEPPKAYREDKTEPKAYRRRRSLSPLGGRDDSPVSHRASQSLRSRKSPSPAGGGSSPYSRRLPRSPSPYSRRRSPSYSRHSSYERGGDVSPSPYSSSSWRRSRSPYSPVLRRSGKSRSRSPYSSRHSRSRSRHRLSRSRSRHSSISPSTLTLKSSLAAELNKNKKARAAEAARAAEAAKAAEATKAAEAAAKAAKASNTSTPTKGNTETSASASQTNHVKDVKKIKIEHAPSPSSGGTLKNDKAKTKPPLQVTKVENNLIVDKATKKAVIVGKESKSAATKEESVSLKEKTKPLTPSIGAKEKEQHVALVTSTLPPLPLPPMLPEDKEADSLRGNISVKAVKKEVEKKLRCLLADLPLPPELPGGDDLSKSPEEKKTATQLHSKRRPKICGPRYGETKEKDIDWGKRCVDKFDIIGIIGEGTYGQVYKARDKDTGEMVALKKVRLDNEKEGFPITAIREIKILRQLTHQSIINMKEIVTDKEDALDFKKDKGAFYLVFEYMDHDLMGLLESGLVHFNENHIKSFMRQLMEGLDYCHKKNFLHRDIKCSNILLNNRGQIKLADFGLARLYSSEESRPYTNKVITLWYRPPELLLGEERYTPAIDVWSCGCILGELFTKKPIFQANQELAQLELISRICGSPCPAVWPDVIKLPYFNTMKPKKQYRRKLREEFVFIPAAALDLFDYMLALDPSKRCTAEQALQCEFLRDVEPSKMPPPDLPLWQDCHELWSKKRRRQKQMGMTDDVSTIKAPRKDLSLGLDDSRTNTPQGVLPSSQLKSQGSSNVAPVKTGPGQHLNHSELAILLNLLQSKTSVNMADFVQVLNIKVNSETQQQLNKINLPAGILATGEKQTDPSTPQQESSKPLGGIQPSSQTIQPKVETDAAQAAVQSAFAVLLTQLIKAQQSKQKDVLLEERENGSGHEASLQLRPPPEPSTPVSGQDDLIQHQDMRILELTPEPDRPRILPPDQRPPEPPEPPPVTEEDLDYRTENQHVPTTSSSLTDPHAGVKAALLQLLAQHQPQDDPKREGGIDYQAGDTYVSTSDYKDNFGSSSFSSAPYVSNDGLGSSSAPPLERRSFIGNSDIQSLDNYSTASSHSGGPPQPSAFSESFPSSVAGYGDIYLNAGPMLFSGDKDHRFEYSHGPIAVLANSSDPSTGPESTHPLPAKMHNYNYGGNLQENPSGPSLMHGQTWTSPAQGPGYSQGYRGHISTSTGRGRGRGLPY

[12] = Inhibition of NEK6/7 in human HeLa cells lysate at 50 uM pre incubated for 15 mins followed by ADP acyl phosphate probe addition and measured after 10 mins by LC-MS/MS analysis relative to control; settings: 25 min, condition cancer
[13] = target: Serine/threonine-protein kinase ULK3 (Homo sapiens, UniProt Q6PHR2); experiment: Inhibition of ULK3 in human HeLa cells lysate pre incubated for 15 mins followed by ATP acyl phosphate probe addition and measured after 10 mins by LC-MS/MS analysis; assay type: subcellular
Chain of Serine/threonine-protein kinase ULK3 (Q6PHR2 whole entry): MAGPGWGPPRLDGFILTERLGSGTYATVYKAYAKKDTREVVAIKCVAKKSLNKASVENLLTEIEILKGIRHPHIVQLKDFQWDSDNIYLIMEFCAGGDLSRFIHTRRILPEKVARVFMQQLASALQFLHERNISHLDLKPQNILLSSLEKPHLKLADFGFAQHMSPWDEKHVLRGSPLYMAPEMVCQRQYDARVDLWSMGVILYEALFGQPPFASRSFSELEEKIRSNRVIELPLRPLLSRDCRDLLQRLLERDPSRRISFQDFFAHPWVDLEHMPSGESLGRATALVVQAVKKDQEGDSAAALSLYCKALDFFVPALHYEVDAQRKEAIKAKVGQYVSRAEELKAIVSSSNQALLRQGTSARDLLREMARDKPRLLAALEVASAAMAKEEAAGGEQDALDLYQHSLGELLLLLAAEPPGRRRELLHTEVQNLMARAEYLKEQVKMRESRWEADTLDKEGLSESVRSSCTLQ

[14] = target: Cyclin-dependent kinase 7 (Homo sapiens, UniProt P50613); experiment: Inhibition of CDK7 in human HeLa cells lysate at 50 uM pre incubated for 15 mins followed by ATP acyl phosphate probe addition and measured after 10 mins by LC-MS/MS analysis relative to control; assay type: subcellular; settings: time 25.0 min; outline: as §1
Chain of Cyclin-dependent kinase 7 (P50613 whole entry): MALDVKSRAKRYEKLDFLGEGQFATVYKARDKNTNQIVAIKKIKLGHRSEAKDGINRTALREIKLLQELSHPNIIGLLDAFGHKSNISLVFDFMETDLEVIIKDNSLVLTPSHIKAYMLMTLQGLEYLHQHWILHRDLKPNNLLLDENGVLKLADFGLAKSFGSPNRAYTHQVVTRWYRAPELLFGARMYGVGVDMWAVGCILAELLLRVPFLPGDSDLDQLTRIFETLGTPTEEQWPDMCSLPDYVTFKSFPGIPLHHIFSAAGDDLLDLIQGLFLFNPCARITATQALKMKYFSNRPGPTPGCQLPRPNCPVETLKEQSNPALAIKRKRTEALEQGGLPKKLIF

[15] = target: Serine/threonine-protein kinase greatwall (Homo sapiens) (UniProt Q96GX5); experiment: Inhibition of MASTL in human HeLa cells lysate at 2 uM pre incubated for 15 mins followed by ATP acyl phosphate probe addition and measured after 10 mins by LC-MS/MS analysis relative to control; assay type: subcellular; settings: time 25.0 min
[16] = target: Insulin-like growth factor 1 receptor (Homo sapiens, UniProt P08069); experiment: Inhibition of IGF1R in human HeLa cells lysate pre incubated for 15 mins followed by ADP acyl phosphate probe addition and measured after 10 mins by LC-MS/MS analysis; assay type: subcellular
Chain of Insulin-like growth factor 1 receptor (P08069 31-736 limits assumed): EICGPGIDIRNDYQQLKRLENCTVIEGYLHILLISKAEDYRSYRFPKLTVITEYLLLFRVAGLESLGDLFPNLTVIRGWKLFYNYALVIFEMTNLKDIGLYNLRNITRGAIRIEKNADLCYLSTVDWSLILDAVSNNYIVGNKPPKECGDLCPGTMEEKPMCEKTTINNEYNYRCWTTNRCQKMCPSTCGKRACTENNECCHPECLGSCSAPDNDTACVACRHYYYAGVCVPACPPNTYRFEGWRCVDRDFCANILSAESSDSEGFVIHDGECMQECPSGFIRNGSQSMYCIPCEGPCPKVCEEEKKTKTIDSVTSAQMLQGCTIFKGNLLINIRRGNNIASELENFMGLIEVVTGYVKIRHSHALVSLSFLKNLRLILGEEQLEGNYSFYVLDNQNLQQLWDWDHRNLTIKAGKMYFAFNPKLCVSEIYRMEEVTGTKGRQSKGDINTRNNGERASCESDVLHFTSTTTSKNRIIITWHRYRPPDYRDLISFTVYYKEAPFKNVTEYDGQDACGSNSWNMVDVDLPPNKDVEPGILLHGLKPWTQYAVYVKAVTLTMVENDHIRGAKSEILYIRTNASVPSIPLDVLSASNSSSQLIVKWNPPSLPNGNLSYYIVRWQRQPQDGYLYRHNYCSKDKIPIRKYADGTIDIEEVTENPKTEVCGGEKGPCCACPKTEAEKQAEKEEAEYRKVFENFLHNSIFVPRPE
Chain of Insulin-like growth factor 1 receptor (P08069 741-1367 limits assumed): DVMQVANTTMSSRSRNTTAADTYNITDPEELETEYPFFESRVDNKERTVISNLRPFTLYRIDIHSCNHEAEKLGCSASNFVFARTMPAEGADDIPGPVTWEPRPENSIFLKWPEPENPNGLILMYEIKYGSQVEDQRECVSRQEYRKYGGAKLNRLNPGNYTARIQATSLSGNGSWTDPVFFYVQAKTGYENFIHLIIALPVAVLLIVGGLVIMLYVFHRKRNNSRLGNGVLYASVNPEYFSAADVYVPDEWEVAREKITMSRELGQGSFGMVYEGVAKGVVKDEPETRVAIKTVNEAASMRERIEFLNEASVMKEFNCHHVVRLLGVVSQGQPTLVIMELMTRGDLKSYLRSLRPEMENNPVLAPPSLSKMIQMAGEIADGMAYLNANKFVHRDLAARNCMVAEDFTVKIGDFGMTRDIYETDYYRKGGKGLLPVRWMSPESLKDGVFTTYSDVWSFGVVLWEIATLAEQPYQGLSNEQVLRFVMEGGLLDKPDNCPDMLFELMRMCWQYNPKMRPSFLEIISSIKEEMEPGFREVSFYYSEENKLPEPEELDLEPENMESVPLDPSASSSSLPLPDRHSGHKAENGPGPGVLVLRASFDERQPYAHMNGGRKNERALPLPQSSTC

[17] = Inhibition of MSK1/2 domain 1 in human HeLa cells lysate at 50 uM pre incubated for 15 mins followed by ATP acyl phosphate probe addition and measured after 10 mins by LC-MS/MS analysis relative to control; settings: 25 min, condition cancer
[18] = target: Phosphorylase b kinase gamma catalytic chain, liver/testis isoform (Homo sapiens, UniProt P15735); experiment: Inhibition of PHKg2 in human HeLa cells lysate pre incubated for 15 mins followed by ADP acyl phosphate probe addition and measured after 10 mins by LC-MS/MS analysis; assay type: subcellular

## CCOc1cc(N2CCC(O)CC2)ccc1Nc1ncc2c(n1)N(C)c1ccccc1C(=O)N2C
[1]
  pIC50: < 4.30
[2]
  inhibition: -7.6%
[3]
  inhibition: -1.9%
[4]
  inhibition: 37.2%
[5]
  inhibition: 14.2%
[6]
  pIC50: < 4.30
[7]
  Activity: 15%
[8]
  inhibition at 50 µM: -14.3%
[9]
  pIC50: < 4.30
SRSF protein kinase 1
  pIC50: < 4.30
[10]
  pIC50: < 4.30
[11]
  inhibition: 28.1%
[12]
  inhibition at 50 µM: 5.6%
[13]
  pIC50: < 4.30
[14]
  inhibition: -0.5%
[15]
  inhibition: 8.1%
[16]
  pIC50: < 4.30
[17]
  inhibition at 50 µM: -21.5%
[18]
  pIC50: < 4.30
